HKDC1 inh = HKDC1 (human) hexokinase inhibition; recombinant HKDC1, G6PDH/diaphorase resazurin coupled fluorescence; inhibition, % at 20 µM; hit rate 0.16% among 340,000;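 active = inhibition above about 35% when tested at 20 µM, limit read from the data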;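 note: plate controls were DMSO wells with enzyme for no effect and DMSO wells lacking enzyme for full effect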
Target sequence (Q2TB90 whole entry, looked up): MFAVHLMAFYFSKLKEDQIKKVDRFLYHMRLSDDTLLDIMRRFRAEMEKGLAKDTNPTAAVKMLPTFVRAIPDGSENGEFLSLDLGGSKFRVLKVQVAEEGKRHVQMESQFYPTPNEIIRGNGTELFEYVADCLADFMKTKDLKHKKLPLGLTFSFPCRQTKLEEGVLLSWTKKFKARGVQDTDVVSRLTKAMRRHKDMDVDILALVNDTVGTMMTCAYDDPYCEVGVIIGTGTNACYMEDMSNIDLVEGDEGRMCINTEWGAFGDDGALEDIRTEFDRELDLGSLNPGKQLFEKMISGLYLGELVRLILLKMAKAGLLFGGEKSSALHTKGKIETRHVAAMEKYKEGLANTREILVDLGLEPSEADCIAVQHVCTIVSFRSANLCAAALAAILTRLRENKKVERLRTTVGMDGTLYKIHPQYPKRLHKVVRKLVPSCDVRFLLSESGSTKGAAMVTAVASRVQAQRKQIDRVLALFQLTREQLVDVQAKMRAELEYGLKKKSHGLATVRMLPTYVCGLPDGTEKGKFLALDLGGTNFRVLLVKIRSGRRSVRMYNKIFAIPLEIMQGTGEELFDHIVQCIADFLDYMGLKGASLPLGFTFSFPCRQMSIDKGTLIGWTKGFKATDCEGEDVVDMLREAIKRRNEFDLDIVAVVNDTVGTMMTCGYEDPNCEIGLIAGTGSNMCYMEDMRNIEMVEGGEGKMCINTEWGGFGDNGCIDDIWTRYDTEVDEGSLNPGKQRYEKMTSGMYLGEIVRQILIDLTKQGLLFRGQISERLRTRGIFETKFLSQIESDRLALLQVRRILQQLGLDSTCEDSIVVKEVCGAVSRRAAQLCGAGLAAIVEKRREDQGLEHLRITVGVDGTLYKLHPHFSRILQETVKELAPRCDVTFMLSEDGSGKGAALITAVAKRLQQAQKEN
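Assay system: in-house recombinant HK5 (HKDC1) enzyme. Input: HKDC1 at 5 µg/mL. Medium: Tris pH 8.0 buffer with MgCl2, Tween-20, BSA, BME. Dosing: single 20 µM dose. Schedule: 90 min reaction incubation at room temperature, dark. Signal: resazurin-to-resorufin fluorescence via G6PDH and diaphorase coupling, 525/613 nm. Controls: DMSO-enzyme wells negative, buffer-substituted wells positive.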
G6PDH counter = L. mesenteroides G6PDH inhibition counter-screen. Purified L. mesenteroides G6PDH, diaphorase/resazurin coupled fluorescence, 45 min. inhibition, % at 5 µM. hit rate 0.12% among 200,000. AID 1020; in the data active = inhibition above about 50%
Diaph inh CS = inhibits diaphorase or chemically oxidizes, flagging diaphorase assay artifacts; diaphorase resazurin-to-resorufin fluorescence, NADH, 16 min; bacterial (C. kluyveri) enzyme, not human; inhibition, % at 20 µM; hit rate 0.69% among 190,000; AID 1217;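 active = primary screen inhibition at 20 µM above a set limit, cut at about 50% in these data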;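 note: plate controls were DMSO with full reaction for no effect and wells lacking NADH for full effect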
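System: Bacterial diaphorase enzyme (C. kluyveri) | Incubation: 16-min room-temperature incubation before reading | Benchmarks: No-NADH positive control and DMSO neutral control | Measured by: Resorufin fluorescence 544/590 nm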
PfGluPho inh = PfG6PD (Plasmodium falciparum) enzyme inhibition; AID 504690; PfGluPho enzyme, NADPH resazurin-diaphorase fluorescence; hit rate 0.78% among 350,000; inhibition, % at 20 µM;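 active = inhibition reaching at least a set limit at 20 µM in the primary screen, cut at about 59% in these data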;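 note: 0% = DMSO wells with substrate and 100% = DMSO wells lacking glucose-6-phosphate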
PfGluPho conf = confirmation of Plasmodium falciparum G6PD inhibitors; shares compounds with PfGluPho inh; recombinant PfGluPho, NADPH-diaphorase-resazurin fluorescence; inhibition, % at 20 µM; hit rate 34% among 2,400;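 active = inhibition of at least 50% at 20 µM in any single replicate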;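 note: 0% = DMSO with substrate and 100% = DMSO lacking glucose-6-phosphate substrate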
Diaphorase 10uM = diaphorase inhibition or oxidation at 10 uM NADPH; shares compounds with PfGluPho inh; diaphorase-coupled resazurin reduction, fluorescence, NADPH 10 uM; inhibition, % at 20 µM; hit rate 39% among 820; AID 504862;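 active = average inhibition reaching 50% or more with the compound at 20 µM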;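 note: resorufin red fluorescence formed as diaphorase reduces resazurin using NADPH; 0% = DMSO with enzyme and 100% = DMSO without enzyme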
Diaphorase 30uM = diaphorase inhibition or oxidation at 30 uM NADPH; inhibition, % at 20 µM; Diaphorase/resazurin coupled assay, resorufin fluorescence; hit rate 29% among 820; shares compounds with PfGluPho inh; AID 504863;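 active = inhibition averaging 50% or more, tested at 20 µM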;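 note: 0% = DMSO with enzyme and 100% = DMSO wells lacking diaphorase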
Numbers without * were called inactive; / = not tested or not shown. In the library only some 1.3% were active in any assay of this set; here they are far more common.

SMILES	HKDC1 inh	G6PDH counter	Diaph inh CS	PfGluPho inh	PfGluPho conf	Diaphorase 10uM	Diaphorase 30uM
N#C/C(=C(/O)C(Cl)(Cl)Cl)c1nc2ccccc2[nH]1	3.7	/	/	-12.3	/	/	/
Cc1ccc(C(=O)OCC(=O)NCc2ccc3c(c2)OCO3)o1	-2.7	/	/	-1.9	/	/	/
O=[N+]([O-])c1ccc(C(O)C[n+]2ccccc2)cc1 (configuration not stated)	-6.1	/	/	2.3	/	/	/
COc1ccc(OC)c(/C=N/NC(=O)c2c(C)nc3ccc(C)cn23)c1	-1.6	/	/	62.1*	42.8	/	/
O=C(c1ccccc1)c1c[nH]c(C(=O)NNc2ccccc2)c1	-3.8	1.0	7.6	68.9*	13.5	/	/
CC(C)(C)c1ccc(OCC(O)CN2CCc3ccccc3C2)cc1 (configuration not stated)	3.2	/	/	12.8	/	/	/
CCN1CCCC1CNC(=O)c1ccc2c(c1)NC(=O)/C(=C\c1ccccc1Cl)S2 (configuration not stated)	/	/	/	118.0*	105.0*	-12.6	-12.4
COc1cc(-c2cc(=O)c3c(O)c(OC)c(OC)c(O)c3o2)ccc1O	4.2	20.5	66.5*	88.1*	82.1*	46.5	24.8
O=C1CC2(CCCCC2)CC(=O)N1CCc1ccccc1	-4.4	/	/	13.1	/	/	/
N=C1/C(=C/c2cccn2CCOc2ccccc2)C(=O)N=C2SC=C(c3ccccc3)N12	-4.2	-16.2	0.0	64.7*	8.6	/	/
Cn1nc(-c2ccccn2)nc2c(=O)n(C)c(=O)nc1-2	29.1	/	/	112.5*	89.0*	97.5*	102.8*
CC(=S)/C=C1\Sc2ccccc2N1C	-7.8	-4.1	15.5	47.3	/	/	/
COc1cc(-c2c(-c3cc(OC)c(OC)c(OC)c3)noc2C)ccc1F	0.6	/	/	63.3*	14.3	/	/
CCC1CC(=O)CCN1S(=O)(=O)c1ccc(C)cc1 (configuration not stated)	-2.1	/	/	2.4	/	/	/
COC(=O)c1c(C)n(-c2ccccc2)c2ccc(O)cc12	20.1	5.3	23.3	62.9*	27.9	/	/
COc1ccc(CN(C)CCCn2ccc(NC(=O)OCc3ccccc3)nc2=O)cc1OC	/	/	/	19.9	/	/	/
O=C(COC(=O)Cn1cnc2ccccc2c1=O)Nc1ccccc1Sc1ccc(Cl)cc1	8.1	-8.6	23.0	71.1*	37.9	/	/
CNc1cccnc1C=NNC(N)=S	-3.9	/	/	73.8*	23.4	/	/
Oc1ccc(/C=N/Nc2nccnc2Cl)c(O)c1	-4.8	1.5	30.0	-23.9	/	/	/
Cc1sc2ncn(CC(=O)N3CCN(c4ccccn4)CC3)c(=O)c2c1S(=O)(=O)N1CCC(C)CC1	1.4	/	/	-21.9	/	/	/
COc1cc(NCCCCCCN)c2ncccc2c1OC	19.7	/	/	89.5*	45.6	/	/
Fc1ccc(-[n+]2nc(Nc3ccccc3)sc2-c2c3ccccc3cc3ccccc23)cc1	3.6	/	/	132.0*	81.9*	78.3*	59.7*
O=C(Nc1nc2c(s1)CCCC2)c1ccc2ncsc2c1	0.5	2.2	21.2	65.2*	9.2	/	/
COc1cc(C(=O)Nc2cccc3ncccc23)cc(OC)c1OC	0.3	19.9	0.3	-8.8	/	/	/
CCOC(=O)c1sc(NC(=O)c2cc(-c3ccc(C)cc3)nc3ccccc23)c(C#N)c1C	-6.7	-8.3	21.4	55.4	/	/	/
SMILES	HKDC1 inh	G6PDH counter	Diaph inh CS	PfGluPho inh	PfGluPho conf	Diaphorase 10uM	Diaphorase 30uM
CCc1ccc2[nH]c(=O)c(C(c3nnnn3Cc3ccco3)N3CCC(C)CC3)cc2c1 (configuration not stated)	-0.4	-1.9	31.7	17.4	/	/	/
C=CCSc1nc2sc3c(c2c(=O)n1CC)CCc1ccccc1-3	-20.8	6.6	20.9	84.4*	50.6*	-16.0	-0.7
COc1ccc2nc(SCC(=O)NC3CCCc4ccccc43)[nH]c2c1 (configuration not stated)	-6.2	-0.6	14.0	16.5	/	/	/
CCc1nc(Nc2cccc(O)c2)c2oc3ccccc3c2n1	4.9	/	/	73.2*	12.4	/	/
Cn1c2ccccc2c(=O)c2cc(C#CC3=CCCCC3)ccc21	14.6	/	/	32.8	/	/	/
CC[C@]12c3[nH]c4ccccc4c3CCN1C(=O)C(CC(=O)NCCCOC)C[C@@H]2C(=O)N1CCN(C(=O)c2ccco2)CC1 (some centres not stated)	-4.7	/	/	1.5	/	/	/
COc1ccc(-c2cc(-c3n[nH]c(=S)n3-c3cc(OC)ccc3OC)[nH]n2)cc1	3.0	10.1	28.5	59.0	23.4	/	/
Cc1cccc(-n2c(=S)[nH]c3sc4c(c3c2=O)CCc2ccccc2-4)c1	5.5	0.4	69.8*	66.7*	51.9*	-24.4	6.3
CCOc1ccc(C(=O)Nc2ccc(S(=O)(=O)Nc3nccc(C)n3)cc2)cc1OCC	-5.5	/	/	-0.9	/	/	/
CCCCCCN1C[C@@H](O)[C@H](n2cc(C3CC3)nn2)C[C@@H]1c1ccc(C)cc1	/	/	/	21.5	/	/	/
CCC(C)NC(=O)CCn1ccc2cc(S(=O)(=O)N3CCCC3)ccc21 (configuration not stated)	-4.1	/	/	7.9	/	/	/
O=C(CNCc1ccc(Cl)cc1)Nc1cc(S(=O)(=O)N2CCCC2)ccc1Cl	5.3	/	/	8.7	/	/	/
O=C(CS(=O)(=O)Cc1ccccc1)c1ccccc1	/	/	/	6.2	/	/	/
N#Cc1c(NC(=O)c2ccc(Br)o2)n(-c2ccccc2)c2nc3ccccc3nc12	25.4	/	/	-12.8	/	/	/
Oc1ccc(Nc2nc(-c3ccc4ccccc4c3)cs2)cc1	/	2.4	10.0	/	/	/	/
CCC(C)NC(=O)c1cc(-c2ccc3c(c2)OCO3)on1 (configuration not stated)	-2.0	/	/	9.1	/	/	/
COc1cc2c(Cc3ccccc3)cncc2cc1O	11.2	/	/	25.9	/	/	/
CN(C)C(CNS(=O)(=O)c1ccc2ccccc2c1)c1ccccc1 (configuration not stated)	3.3	/	/	0.0	/	/	/
COc1ccc2nc(N=Nc3ccc(N(C)C)cc3)sc2c1	2.2	1.1	6.1	13.9	/	/	/
COc1ccc2c(c1)-c1ccccc1S(=O)(=O)N2C	5.4	6.4	12.8	59.5*	29.9	/	/
COc1ccc(-c2cn3cc(C)ccc3n2)cc1OC	-1.2	-14.7	-2.3	61.4*	42.7	/	/
CCCCCC(=C/c1ccccc1)/C=N/Nc1ccc(S(=O)(=O)N2CCOCC2)cc1[N+](=O)[O-]	-6.3	/	/	1.0	/	/	/
CC1=CC(C)(C)Nc2ccc(OC(=O)CN3C(=O)c4ccccc4C3=O)cc21	14.0	5.8	18.8	75.3*	34.5	/	/
COc1ccc(C(=O)/C=C2\Sc3ccccc3N2C)cc1	-5.3	8.4	5.8	94.6*	47.7*	55.3*	30.8
Cc1cc(C)c2c(n1)SCC(=O)N2CC(=O)Nc1c(C)cccc1C	-4.2	/	/	-0.8	/	/	/
SMILES	HKDC1 inh	G6PDH counter	Diaph inh CS	PfGluPho inh	PfGluPho conf	Diaphorase 10uM	Diaphorase 30uM
Cc1cc(N=NC(=O)c2ccccc2O)c2ccccc2c1O	-2.1	14.1	14.9	64.3*	49.1*	19.5	20.9
Cc1ccc(NC2=C(NC(=O)c3ccccc3)C(=O)c3ccccc3C2=O)cc1Cl	26.7	-20.5	41.5	86.2*	63.4*	30.9	18.2
CCOc1ccc(-c2csc(N)c2C(=O)OC)cc1	-10.3	17.3	13.5	65.7*	10.0	/	/
CCCc1nc2c(=O)n(C)c(=O)nc-2n(C)n1	3.3	56.3*	46.5	108.7*	103.5*	98.2*	100.2*
COc1cccc(O)c1CN1CCC(n2nccc2NC(=O)c2ccc3c(c2)OCO3)CC1	-4.1	/	/	7.7	/	/	/
CCN(C(=O)CSc1n[nH]c(N)n1)c1cccc2ccccc12	-2.7	/	/	7.3	/	/	/

Screens deposited in PubChem by Sanford-Burnham Center for Chemical Genomics.
